Measurements from paper PMC7032090 (Asian Journal of Pharmaceutical Sciences, 2019).

Tests used:
Caco-2 cells [1] = assay: In vitro cytotoxicity; format: cell-based; settings: for IC50: Homo sapiens, Caco-2, 48 h, read-out: IC50 Caco-2; for IC50 in Caco-2 cells, fold greater than 5-FU: MTT, 48 h
Outline: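 Caco-2 cells seeded at 5 × 10^3 per well and grown 24 h. Cells were exposed to a concentration gradient of test compound for 48 h. Medium was replaced with 20% MTT medium for 4 h at 37 °C, then formazan was dissolved in DMSO for 15 min. Absorbance was read at 490 nm and IC50 calculated.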

In vivo pharmacokinetics = assay: In vivo pharmacokinetics; design: species or system Sprague-Dawley rats; settings: 8 mg/kg
Outline: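 Male Sprague-Dawley rats (200–220 g), 5 per group. Oral dosing was 20 mg/kg 5-FU equivalent; one group received 5-FU iv at 8 mg/kg for absolute bioavailability. Plasma was collected at set times. Samples were precipitated with methanol plus internal standard, dried under nitrogen at 37 °C and reconstituted in methanol:water 15:85. Prodrug and 5-FU were measured together by UPLC-MS/MS (C18, water/acetonitrile gradient, MRM).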

Kunming mice = assay: In vivo safety evaluation; settings: 40 mg/kg intragastrically, 7 d continuous
Outline: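 Male Kunming mice (18–22 g), nine in 3 groups, received PBS, 5-FU or test compound intragastrically at 40 mg/kg for 7 consecutive days. Duodenum, jejunum, ileum and colon (plus major organs) were fixed in 10% formalin, then embedded, dewaxed, stained and examined microscopically.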

[2] = Enzymatic stability in rat intestinal homogenates; format: in vitro ADME; settings: Sprague-Dawley, intestinal homogenate
Outline: (§1)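 Matrices from Sprague-Dawley rats: plasma from orbital blood stored at −80 °C, and liver or intestine washed in saline, homogenised on ice at 1:3 tissue:saline, with cold-centrifuged supernatant used. Test compound at 80 µg/ml, shaken at 37 °C, sampled 0–48 h. Samples were quenched with methanol (1:3), vortexed 2 min and centrifuged 13 000 rpm for 10 min. Supernatant was analysed by HPLC.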

[3] = In situ single-pass intestinal perfusion study; format: in vivo, Sprague-Dawley (SD) rats; settings: for absorption rate constant (Ka), fold higher than 5-FU / apparent permeability coefficient (Papp), fold higher than 5-FU: colon, 0.5 mM, rat
Outline: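 Sprague-Dawley rats (220–240 g) were anaesthetised with 20% urethane, and ileum and colon segments were cannulated. Segments were pre-perfused with blank MES buffer for 20 min, then with test compound at 0.5 mM in MES buffer. Inlet and outlet perfusate were collected and weighed at set times. Samples were methanol-precipitated (1:3) and analysed by HPLC. Ka and Papp were derived from concentrations, volumes, segment radius and length, and flow rate.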

Caco-2 cells [4] = assay: Caco-2 cell uptake study; format: cell-based; settings: for Uptake in untreated cells (without butyric acid induction): cells without induction vs butyric acid-treated; for Caco-2 uptake, fold higher than 5-FU: drug concentration 1 mM, uptake time 10 min, butyric acid-induced cells
Outline: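 Caco-2 cells seeded in 24-well plates at 1 × 10^4 per well and grown 15 d. Medium was switched to butyric acid-containing medium on day 7 to induce MCT1. Uptake ran at 37 °C at set times and concentrations, with or without inhibitor at 2.5 mM. Cells were washed three times with cold PBS, collected in water and sonicated. Drug was measured by UPLC-MS/MS and normalised to BCA protein.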

[5] = Enzymatic stability in rat plasma; format: in vitro ADME; settings: Sprague-Dawley
Outline: as §1

Caco-2 monolayer = assay: Caco-2 cell permeability; format: in vitro ADME; settings: AP → BL transport
Outline: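 Caco-2 cells seeded on Transwell inserts at 1 × 10^4 per well. After the first week, medium contained butyric acid up to 21 d, and monolayers with TEER above 300 Ω cm2 were used. Monolayers were washed with 37 °C HBSS and equilibrated for 30 min. Drug was added apically with HBSS basolaterally. BL was sampled with replacement at 5–120 min, with or without inhibitor (2.5 mM). Samples were analysed by UPLC-MS/MS and Papp calculated.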

[6] = Chemical stability in different pH hydrochloride and phosphate buffers at 37 °C; format: physicochemical; settings: for half-life at 80 µg/ml: hydrochloride or phosphate buffer (PBS); for T1/2: pH 6.8, 37 °C, 80 µg/ml
Outline: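 Test compound at 80 µg/ml in pH 1.2, 6.8 or 7.4 solution, shaken at 37 °C. Samples were taken at 0, 0.083, 0.25, 0.5, 1, 2, 4, 8, 12, 24 and 48 h. Each sample was centrifuged at 13 000 rpm for 10 min and quantified by HPLC.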

[7] = Enzymatic stability in rat hepatic homogenates; format: in vitro ADME; settings: Sprague-Dawley, liver homogenate
Outline: as §1

[8] = male, Sprague-Dawley, rat, plasma, iv

Fabs (In vivo pharmacokinetics; i.v., rat (reference)) | Cmax (In vivo pharmacokinetics; [8]) | Tmax (In vivo pharmacokinetics; [8]) | half-life (In vivo pharmacokinetics; [8]) | half-life at 80 µg/ml [2] | absorption rate constant (Ka), fold higher than 5-FU [3] | apparent permeability coefficient (Papp), fold higher than 5-FU [3] | Ka and Papp values on co-incubating with quercetin (MCT1 inhibitor) ([3]; in situ perfusion with quercetin) | Uptake in untreated cells (without butyric acid induction) (Caco-2 cells [4]) | Caco-2 uptake, fold higher than 5-FU (Caco-2 cells [4]) | half-life at 80 µg/ml [5] | membrane permeability AP → BL, fold greater than 5-FU (Caco-2 monolayer) | half-life at 80 µg/ml ([6]; pH 1.2) | half-life at 80 µg/ml ([6]; pH 7.4) | T1/2 [6] | half-life at 80 µg/ml [7] | SMILES | IC50 (Caco-2 cells [1]) | Intestinal histology (duodenum, jejunum, ileum, colon; H&E) (Kunming mice) | Systemic histology (heart, liver, spleen, lung, kidney; H&E) (Kunming mice) | IC50 in Caco-2 cells, fold greater than 5-FU (Caco-2 cells [1])
100% | 11200 ng/mL | 4.8 min | 0.29 ± 0.06 h | – | – | – | – | – | – | – | – | – | – | – | – | O=c1[nH]cc(F)c(=O)[nH]1 [5-FU, 5-Fluorouracil] | 77.8 ± 1.11 µM | inflammatory cell infiltration occurred in the duodenum, jejunum and ileum tissues | the liver cells were wrinkled, the nuclei were pyknotic | –
– | – | – | – | 3.4 ± 0.2 h | 1.1 fold | 1.1 fold | significantly decreased | significantly decreased | 2.2 fold | 19.7 ± 5.1 h | 8.5 fold | 38.3 ± 0.1 h | 143 ± 36.8 h | No hydrolysis | 9.7 ± 3 h | O=C(O)CCCCC(=O)OCn1cc(F)c(=O)[nH]c1=O [HDA-5-FU, Hexanedioic acid mono-(5-fluoro-2,4-dioxo-3,4-dihydro-2H-pyrimidin-1-ylmethyl) ester] | 500.8 ± 1.32 µM | – | – | 6.4 fold
– | – | – | – | 1.2 ± 0.1 h | 3.8 fold | 3.3 fold | – | significantly decreased | 5.5 fold | 15.3 ± 1.1 h | 13.1 fold | 36.8 ± 2.3 h | 152 ± 13.1 h | No hydrolysis | < 0.25 h | O=C(O)CCCCCCC(=O)OCn1cc(F)c(=O)[nH]c1=O [OA-5-FU, octanedioic acid mono-(5-fluoro-2,4-dioxo-3,4-dihydro-2H-pyrimidin-1-ylmethyl) ester] | 317.7 ± 1.1 µM | No significant toxicity | – | 4.1 fold
